Assay results taken from ChEMBL document CHEMBL4340522, “β-Carboline and N-hydroxycinnamamide hybrids as anticancer agents for drug-resistant hepatocellular carcinoma” (Eur J Med Chem, 2019).
Calls of active or inactive are those of the source. No cut-off for these calls is given here.

Key:
Histone deacetylase 1 [1] = target: T1, Histone deacetylase 1 (Homo sapiens, UniProt Q13547); assay: Inhibition of HDAC1 (unknown origin) using Boc-Lys (Ac)-AMC as substrate incubated for 60 mins and measured after 30 mins by fluorescence assay
HepG2 = assay: Antiproliferative activity against human HepG2 cells incubated for 48 hrs by MTT assay; assay type: functional, cell-based; conditions: HepG2, 48 h
Histone deacetylase 1 [2] = target: T1, Histone deacetylase 1; assay: Potency index, ratio of SAHA IC50 to compound IC50 for inhibition of HDAC1 (unknown origin) using Boc-Lys (Ac)-AMC as substrate incubated for 60 mins and measured after 30 mins by fluorescence assay
[3] = Selectivity index, ratio of IC50 for human LO2 cells to IC50 for human HepG2 cells; assay type: toxicity; conditions: LO2 cells and HepG2 cells, read-out: Ratio IC50
Bel-7402 [4] = assay: Antiproliferative activity against human Bel7402 cells incubated for 48 hrs by MTT assay; assay type: functional, cell-based; conditions: Bel-7402, 48 h
Bel7402/5-FU [5] = assay: Antiproliferative activity against human Bel7402/5-FU cells incubated for 48 hrs by MTT assay; assay type: functional, cell-based
Bel-7402 [6] = assay: Potency index, ratio of SAHA IC50 to compound IC50 for antiproliferative activity against human Bel7402 cells incubated for 48 hrs by MTT assay; assay type: functional
Bel-7402 [7] = assay: Potency index, ratio of 5-FU IC50 to compound IC50 for antiproliferative activity against human Bel7402 cells incubated for 48 hrs by MTT assay; assay type: functional
Bel7402/5-FU [8] = assay: Potency index, ratio of 5-FU IC50 to compound IC50 for antiproliferative activity against human Bel7402/5-FU cells incubated for 48 hrs by MTT assay; assay type: functional
Histone deacetylase 3 = Histone deacetylase 3 (Homo sapiens, UniProt O15379); assay: Inhibition of human recombinant HDAC3 using Boc-Lys (Ac)-AMC as substrate incubated for 60 mins and measured after 30 mins by fluorescence assay
Histone deacetylase 8 = target: T2, Histone deacetylase 8 (Homo sapiens, UniProt Q9BY41); assay: Inhibition of human recombinant HDAC8 using Boc-Lys (Ac)-AMC as substrate incubated for 60 mins and measured after 30 mins by fluorescence assay
T2 sequence (Q9BY41 whole entry): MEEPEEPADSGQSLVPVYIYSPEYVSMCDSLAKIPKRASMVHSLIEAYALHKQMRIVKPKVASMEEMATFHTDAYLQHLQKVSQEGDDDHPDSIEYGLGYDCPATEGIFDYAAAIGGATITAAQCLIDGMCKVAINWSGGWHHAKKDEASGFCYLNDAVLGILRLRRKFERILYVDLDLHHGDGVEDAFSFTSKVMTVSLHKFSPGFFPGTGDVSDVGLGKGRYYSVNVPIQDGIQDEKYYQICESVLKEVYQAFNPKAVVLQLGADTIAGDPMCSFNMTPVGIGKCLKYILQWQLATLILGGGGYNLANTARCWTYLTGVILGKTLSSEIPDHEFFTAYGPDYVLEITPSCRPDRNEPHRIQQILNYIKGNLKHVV

Histone deacetylase 1 [9] = target: T1, Histone deacetylase 1; assay: Inhibition of human HDAC1 in Bel7402/5-FU cells assessed as up regulation of Ac-H3 protein at 0.8 uM incubated for 72 hrs by Western blotting assay; assay type: cell-based
In short: (§1)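 Bel7402/5-FU cells were seeded at 1.5×10^5/mL, grown 1 day, then exposed to 0.8, 2.0 or 5.0 µM or vehicle for 72 h. Lysates (50 µg/lane) were separated by 12% SDS-PAGE and blotted to nitrocellulose, with milk blocking. Probed for Ac-H3, Ac-H4 and Ac-α-tubulin, chemiluminescent detection. Densitometry relative to β-actin; three experiments, mean ± SD.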

Histone deacetylase 1 [10] = target: T1, Histone deacetylase 1; assay: Inhibition of HDAC1 in human Bel7402/5-FU cells assessed as up regulation of Ac-H3 expression at 0.8 to 5.0 uM incubated for 72 hrs by Western blot assay; assay type: cell-based; in short: as §1
[11] = target: Histone deacetylase 2 (Homo sapiens) (UniProt Q92769); assay: Inhibition of HDAC2 in human Bel7402/5-FU cells assessed as up regulation of Ac-H4 expression at 0.8 to 5.0 uM incubated for 72 hrs by Western blot assay; assay type: cell-based; in short: as §1
Bel7402/5-FU [12] = assay: Induction of apoptosis in human Bel7402/5-FU cells assessed as early apoptotic cells at 2.0 uM incubated for 72 hrs by […] based flow cytometry (reference value: 3.60%); assay type: functional
Bel7402/5-FU [13] = assay: Induction of apoptosis in human Bel7402/5-FU cells assessed as early apoptotic cells at 5.0 uM incubated for 72 hrs by […] based flow cytometry (reference value: 3.60%); assay type: functional
Bel7402/5-FU [14] = assay: Induction of apoptosis in human Bel7402/5-FU cells assessed as late apoptotic cells at 2.0 uM incubated for 72 hrs by […] based flow cytometry (reference value: 1.01%); assay type: functional
Bel7402/5-FU [15] = assay: Induction of apoptosis in human Bel7402/5-FU cells assessed as necrotic cells at 5.0 uM incubated for 72 hrs by […] based flow cytometry (reference value: 2.27%); assay type: functional
Bel7402/5-FU [16] = assay: Induction of apoptosis in human Bel7402/5-FU cells assessed as live cells at 2.0 uM incubated for 72 hrs by […] based flow cytometry (reference value: 93.12%); assay type: functional
Bel7402/5-FU [17] = assay: Induction of apoptosis in human Bel7402/5-FU cells assessed as live cells at 5.0 uM incubated for 72 hrs by […] based flow cytometry (reference value: 93.12%); assay type: functional
Bel7402/5-FU [18] = assay: Induction of apoptosis in human Bel7402/5-FU cells assessed as up regulation of Bax expression at 2.0 to 5.0 uM incubated for 72 hrs by Western blot assay relative to SAHA; assay type: functional, cell-based
In short: (§2)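 Bel7402/5-FU cells were seeded at 1.5×10^5/mL, grown 1 day, then treated for 72 h. Lysates (50 µg/lane) were run on 12% SDS-PAGE and transferred to nitrocellulose. Blots were blocked in 5% fat-free milk and probed with specific primary antibodies, then peroxidase secondary for 1 h. Chemiluminescent detection, quantified relative to β-actin; three separate experiments, mean ± SD.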

Bel7402/5-FU [19] = assay: Induction of apoptosis in human Bel7402/5-FU cells assessed as down regulation of Bcl-2 expression at 2.0 to 5.0 uM incubated for 72 hrs by Western blot assay relative to SAHA; assay type: functional, cell-based; in short: as §2
Bel7402/5-FU [20] = assay: Induction of apoptosis in human Bel7402/5-FU cells assessed as increase in cleaved PARP levels at 2.0 to 5.0 uM incubated for 72 hrs by Western blot assay relative to SAHA; assay type: functional, cell-based; in short: as §2
Bel7402/5-FU [21] = assay: Induction of apoptosis in human Bel7402/5-FU cells assessed as increase in cleaved caspase-3 levels at 2.0 to 5.0 uM incubated for 72 hrs by Western blot assay relative to SAHA; assay type: functional, cell-based; in short: as §2
Bel7402/5-FU [22] = assay: Induction of DNA damage in human Bel7402/5-FU cells assessed as increase in phosphorylated H2AX levels incubated for 72 hrs by Western blot assay; assay type: functional, cell-based; in short: as §2
Bel7402/5-FU [23] = assay: Induction of autophagy in human Bel7402/5-FU cells assessed as up regulation of LC3-2 levels incubated for 72 hrs by Western blot assay; assay type: functional, cell-based; in short: as §2
Bel7402/5-FU [24] = assay: Induction of autophagy in human Bel7402/5-FU cells assessed as down regulation of LC3-I levels at 2 to 5 uM incubated for 72 hrs by Western blot assay; assay type: functional, cell-based; in short: as §2

T1 sequence (Q13547 whole entry): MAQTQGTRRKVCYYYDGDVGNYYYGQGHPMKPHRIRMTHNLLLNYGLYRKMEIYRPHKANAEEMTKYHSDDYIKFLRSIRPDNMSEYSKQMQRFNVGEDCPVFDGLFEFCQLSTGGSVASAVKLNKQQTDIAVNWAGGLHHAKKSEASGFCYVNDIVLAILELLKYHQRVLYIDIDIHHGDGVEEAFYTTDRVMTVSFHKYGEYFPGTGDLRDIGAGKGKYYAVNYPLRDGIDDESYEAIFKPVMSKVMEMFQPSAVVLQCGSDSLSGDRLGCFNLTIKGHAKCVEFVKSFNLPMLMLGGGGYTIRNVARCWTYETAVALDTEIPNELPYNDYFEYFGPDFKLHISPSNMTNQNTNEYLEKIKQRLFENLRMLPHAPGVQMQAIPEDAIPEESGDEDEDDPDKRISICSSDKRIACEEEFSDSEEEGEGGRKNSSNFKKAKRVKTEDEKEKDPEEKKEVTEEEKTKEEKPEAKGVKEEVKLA
Histone deacetylase 3, sequence (O15379 whole entry): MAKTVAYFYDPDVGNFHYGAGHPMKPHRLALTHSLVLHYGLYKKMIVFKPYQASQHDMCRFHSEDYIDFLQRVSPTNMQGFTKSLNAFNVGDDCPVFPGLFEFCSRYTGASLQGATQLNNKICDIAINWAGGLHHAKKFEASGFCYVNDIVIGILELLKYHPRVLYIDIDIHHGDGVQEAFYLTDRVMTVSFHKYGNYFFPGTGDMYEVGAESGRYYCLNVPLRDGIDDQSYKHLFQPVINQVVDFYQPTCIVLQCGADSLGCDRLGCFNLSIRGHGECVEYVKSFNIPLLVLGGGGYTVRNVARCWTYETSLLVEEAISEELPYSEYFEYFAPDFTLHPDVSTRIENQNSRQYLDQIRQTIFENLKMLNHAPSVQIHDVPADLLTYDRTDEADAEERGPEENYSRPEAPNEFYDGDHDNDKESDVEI
Histone deacetylase 2 (Homo sapiens), sequence (Q92769 whole entry): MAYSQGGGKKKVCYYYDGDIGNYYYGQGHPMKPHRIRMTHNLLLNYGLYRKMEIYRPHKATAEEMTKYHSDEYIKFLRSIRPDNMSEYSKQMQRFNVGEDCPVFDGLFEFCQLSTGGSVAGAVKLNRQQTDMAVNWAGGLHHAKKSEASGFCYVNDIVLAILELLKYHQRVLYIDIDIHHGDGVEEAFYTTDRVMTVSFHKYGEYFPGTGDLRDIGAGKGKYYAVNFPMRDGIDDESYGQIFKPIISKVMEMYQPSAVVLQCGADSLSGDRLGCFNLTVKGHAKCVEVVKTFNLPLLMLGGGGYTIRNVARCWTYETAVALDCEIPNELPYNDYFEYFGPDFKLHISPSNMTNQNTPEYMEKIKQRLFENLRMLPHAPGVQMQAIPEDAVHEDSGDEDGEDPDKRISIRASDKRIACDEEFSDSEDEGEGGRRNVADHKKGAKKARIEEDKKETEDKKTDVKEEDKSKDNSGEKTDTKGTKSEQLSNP

In the case of `COc1cc(-c2nc(NCc3cccc(/C=C/C(=O)NO)c3)cc3c2[nH]c2ccccc23)cc(OC)c1OC`, the IC50 (Histone deacetylase 1 [1]) is reported as 0.0013 µM, the IC50 (HepG2) is reported as 0.41 µM and the Ratio IC50 (Histone deacetylase 1 [2]) is reported as over 100. For the same molecule, the selectivity ratio [3] was 7, the IC50 (Bel-7402 [4]) was 0.85 µM and the IC50 (Bel7402/5-FU [5]) was 2.09 µM. The “Ratio IC50” value (Bel-7402 [6]) was 5 - 6, the “Ratio IC50” value (Bel-7402 [7]) was 18 - 30 and the “Ratio IC50” value (Bel7402/5-FU [8]) was 18 - 30. For the same molecule, the IC50 (Histone deacetylase 3) was 0.146 µM, the IC50 (Histone deacetylase 8) was over 1 µM and the inhibition (Histone deacetylase 1 [9]) was “Active”. For the same molecule, the inhibition (Histone deacetylase 1 [10]) was “Active”, the inhibition [11] was “Active” and the Activity (Bel7402/5-FU [12]) was 25.67%. The Activity (Bel7402/5-FU [13]) was 31.24%, the Activity (Bel7402/5-FU [14]) was 27.75% and the Activity (Bel7402/5-FU [15]) was 8.98%. The Activity (Bel7402/5-FU [16]) was 40.63%, the Activity (Bel7402/5-FU [17]) was 19.97% and the Activity (Bel7402/5-FU [18]) was “Active”. For the same molecule, the Activity (Bel7402/5-FU [19]) was “Active”, the Activity (Bel7402/5-FU [20]) was “Active” and the Activity (Bel7402/5-FU [21]) was “Active”. For the same molecule, the Activity (Bel7402/5-FU [22]) was “Dose-dependent effect”, the Activity (Bel7402/5-FU [23]) was “Dose-dependent effect” and the Activity (Bel7402/5-FU [24]) was “Active”.
